Here are results for 6 compounds from paper PMC4224617 (Chemistry & biology, 2014).

In one assay the target is chicken egg white lysozyme (Gallus gallus, UniProt P00698). Briefly: EnzChek fluorescent lysozyme assay, Dixon plot. Format: biochemical.
chicken egg white lysozyme, sequence (P00698 19-147): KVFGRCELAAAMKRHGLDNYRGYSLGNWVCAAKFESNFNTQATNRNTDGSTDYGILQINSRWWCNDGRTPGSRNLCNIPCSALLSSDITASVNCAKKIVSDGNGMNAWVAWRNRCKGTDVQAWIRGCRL
Settings: not given
The method in brief:
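Substrate: fluorescein-labelled Micrococcus lysodeikticus cells (DQ lysozyme substrate). Run according to the kit's instructions. Ki values determined for oligosaccharide test compounds.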
`CC(=O)N[C@H]1[C@@H]2OC[C@@H](O2)[C@@H](O[C@@H]2O[C@H](CO)[C@@H](O)[C@H](O)[C@H]2NC(C)=O)[C@@H]1O` [compound 1, 1]: the Ki was determined as 3590 ± 1290 µM.

Take `CC(=O)N[C@H]1[C@@H]2OC[C@@H](O2)[C@@H](O[C@@H]2O[C@H](CO)[C@@H](O[C@@H]3O[C@H](CO)[C@@H](O)[C@H](O)[C@H]3NC(C)=O)[C@H](O)[C@H]2NC(C)=O)[C@@H]1O` [compound 2, 2]: the Ki was 170 ± 130 µM. Compared with the last compound, the Ki is about 21-fold lower.

For `CC(=O)N[C@H]1[C@@H]2OC[C@@H](O2)[C@@H](O[C@@H]2O[C@H](CO)[C@@H](O[C@@H]3O[C@H](CO)[C@@H](O[C@@H]4O[C@H](CO)[C@@H](O)[C@H](O)[C@H]4NC(C)=O)[C@H](O)[C@H]3NC(C)=O)[C@H](O)[C@H]2NC(C)=O)[C@@H]1O` [compound 3, 3], the Ki was 300 ± 270 µM.

Regarding `CC(=O)N[C@H]1[C@H](O[C@H]2[C@H](O)[C@@H](NC(C)=O)[C@@H]3OC[C@H]2O3)O[C@H](CO)[C@@H](O[C@@H]2O[C@H](CO)[C@@H](O)[C@H](O)[C@H]2N)[C@@H]1O` [compound 4, 4], the Ki stood at 400 ± 230 µM.

For `CC(=O)N[C@H]1[C@H](O[C@H]2[C@H](O)[C@@H](NC(C)=O)[C@@H]3OC[C@H]2O3)O[C@H](CO)[C@@H](O[C@@H]2O[C@H](COP(=O)(O)O)[C@@H](O)[C@H](O)[C@H]2N)[C@@H]1O` [compound 5, 5], the Ki was determined as 750 ± 410 µM.

Another assay addresses T1, Plu2411 (Photorhabdus laumondii, UniProt Q7N4D0).
T1 sequence (Q7N4D0 1-259): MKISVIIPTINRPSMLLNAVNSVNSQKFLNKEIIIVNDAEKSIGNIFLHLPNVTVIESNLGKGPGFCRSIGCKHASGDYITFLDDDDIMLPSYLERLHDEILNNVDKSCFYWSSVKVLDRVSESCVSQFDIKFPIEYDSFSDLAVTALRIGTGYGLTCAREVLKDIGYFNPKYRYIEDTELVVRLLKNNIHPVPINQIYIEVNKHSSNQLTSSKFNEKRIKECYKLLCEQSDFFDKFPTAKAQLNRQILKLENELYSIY
The assay is described as follows: LC/MS product detection, GT-only reaction. Format: biochemical. To be noted: α-UDP-GlcNAc as substrate.
`O=c1ccn([C@@H]2O[C@H](COP(=O)(O)OP(=O)(O)O)[C@@H](O)[C@H]2O)c(=O)[nH]1` [UDP]: the “LC/MS product detection, GT-only reaction” value was “In the GT-only reaction, we could detect UDP and free Glc-NAc products”.

Broadly, the Ki is the equilibrium dissociation constant of an inhibitor or competing ligand from its target. Read a low Ki as higher affinity.
